{
  "source": "ChEMBL document CHEMBL1130025",
  "about": "“Dihydro(alkylthio)(naphthylmethyl)oxopyrimidines: novel non-nucleoside reverse transcriptase inhibitors of the S-DABO series” (J Med Chem, 1997)",
  "key": {"[1]": {"system": "C8166", "assay": "Ability to inhibit HIV-2 multiplication in acutely infected C8166 cells", "type": "functional, cell-based", "details": "Homo sapiens", "outline": "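C8166 cells (1×10^4 per well) in RPMI 1640 with 10% FCS were infected with 1000 CCID50 of HIV-2 ROD, alongside serial compound dilutions from DMSO stock. After 5 days at 37 °C, viable cells were counted by MTT. EC50 is the dose giving 50% protection from virus-induced cytopathicity. Data are means of three experiments.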"}, "[2]": {"system": "H9", "assay": "Ability to inhibit HIV-1 multiplication in chronically infected H9/IIIB cells", "type": "functional, cell-based", "details": "Homo sapiens", "outline": "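Value taken as compound dose lowering infectious HIV-1 titer by 1 log in chronically infected H9/IIIB cells. Titer was read in C8166 cells by limiting dilution (1:2, 4 replica wells per dilution), with light-microscope scoring of cytopathicity after 4 days, expressed as CCID50/mL. Data are means of three separate experiments.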"}, "[3]": {"system": "MT4", "assay": "Dose required to reduce the viability of mock-infected cells by 50%", "type": "functional", "details": "Homo sapiens", "outline": "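Mock-infected MT-4 cells (1×10^4 per well) were exposed to compound dilutions in parallel with the antiviral assay. After 4 days at 37 °C, viability was measured by MTT. CC50 is the dose reducing viable cell number by 50%.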"}, "[4]": {"system": "MT4", "assay": "Inhibitor activity against resistant HIV-1 strain MC639r was determined.", "type": "functional, cell-based", "details": "Homo sapiens"}, "[5]": {"system": "MT4", "assay": "Inhibitory activity against resistant HIV-1 strain NevR was determined.", "type": "functional, cell-based", "details": "Homo sapiens"}, "[6]": {"system": "Human immunodeficiency virus type 1", "assay": "Selectivity index is the ratio of CC50 to EC50", "details": "Human immunodeficiency virus 1"}, "[7]": {"system": "MT4", "assay": "Dose required to achieve 50% protection of MT-4 cells from the HIV-1 induced cytopathogenicity in HIV-1 infected MT-4 cells", "details": "Homo sapiens"}},
  "data": [
    {"smiles": "CCC(C)Sc1nc(O)c(C)c(COc2ccccc2)n1", "note": "(configuration not stated)", "values": [
      {"measurement": "EC50", "setting": "[1]", "result": "> 100", "unit": "µM"},
      {"measurement": "EC50", "setting": "[2]", "result": "> 100", "unit": "µM"},
      {"measurement": "CC50", "setting": "[3]", "result": 60, "unit": "µM"},
      {"measurement": "EC50", "setting": "[4]", "result": "> 100", "unit": "µM"},
      {"measurement": "EC50", "setting": "[5]", "result": "> 100", "unit": "µM"},
      {"measurement": "Ratio", "setting": "[6]", "result": 7},
      {"measurement": "EC50", "setting": "[7]", "result": 8.9, "unit": "µM"}
    ]}
  ]
}
